# Compound activity (PubChem BioAssay)
# Only some compounds are listed: those with a hit (about 4.6% of all), similar ones and a draw of the others.
# OX1R antag-1 – blocks the human orexin 1 receptor | O43613 | CHO/OX1R cells, Fluo-8 calcium fluorescence, orexin A | inhibition, % at 5 µM | actives 0.43% (n = 330,000);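 active = inhibition above its plate's threshold, mean inhibition of all tested compounds on the plate plus 3 SD, cut at about 37% in these data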;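 note: 0% = orexin A challenge wells and 100% = SB-334867-A antagonist wells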
# TAAR1 agonist – agonists of human TAAR1; activation, % at 3 µM; Q96RJ0; actives 0.99% (n = 360,000); CHO RD-HGA16 TAAR1, Fluo-8 calcium fluorescence; vehicle wells 0%, saturating PEA agonist 100%; AID 624467;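 active = activation above the mean activation of all test compounds in the run plus 3 SD, cut at about 38% in these data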
# Target sequence (Q96RJ0 whole entry, looked up): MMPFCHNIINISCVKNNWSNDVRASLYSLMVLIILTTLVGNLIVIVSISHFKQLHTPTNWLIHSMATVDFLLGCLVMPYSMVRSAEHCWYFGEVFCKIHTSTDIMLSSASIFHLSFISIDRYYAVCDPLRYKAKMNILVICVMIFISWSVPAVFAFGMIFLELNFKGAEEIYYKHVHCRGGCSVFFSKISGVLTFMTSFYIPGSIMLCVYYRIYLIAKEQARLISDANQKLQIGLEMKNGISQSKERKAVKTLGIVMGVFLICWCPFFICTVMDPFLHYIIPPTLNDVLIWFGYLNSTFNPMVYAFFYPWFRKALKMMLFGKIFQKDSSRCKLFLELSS
#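 System: CHO RD-HGA16 cells carrying human TAAR1 plus Gα16; Incubation: 17-24 h seeding, 75 min 37 °C dye, 30 min RT; Measured by: Fluo-8 fluorescence, 5 s baseline then 140 s kinetic read; Control set: DMSO and PEA EC100; Replication: single well for each compound.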
# GPR7 antag – human neuropeptides B/W receptor 1 antagonism; P48145; GPR7-expressing cells, fluorescence antagonist assay; inhibition, % at 4.4 µM; actives 1.1% (n = 290,000); AID 1861; in the data active = inhibition above about 16%, passing the limit was not always enough;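 note: cells stimulated with the agonist NPW; 0% = agonist with vehicle and 100% = vehicle without agonist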
# Target sequence (P48145 whole entry, looked up): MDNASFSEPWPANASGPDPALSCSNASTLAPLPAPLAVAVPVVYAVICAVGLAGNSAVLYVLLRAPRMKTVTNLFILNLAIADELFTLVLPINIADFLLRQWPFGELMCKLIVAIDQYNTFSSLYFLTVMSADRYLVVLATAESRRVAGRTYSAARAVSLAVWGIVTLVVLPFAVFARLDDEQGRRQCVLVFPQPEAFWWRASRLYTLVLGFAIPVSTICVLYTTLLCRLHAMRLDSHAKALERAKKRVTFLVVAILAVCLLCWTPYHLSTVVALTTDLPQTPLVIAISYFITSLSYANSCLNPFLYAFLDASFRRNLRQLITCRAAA
# TAAR1 antagonist – antagonists of human TAAR1; AID 624466; Q96RJ0; CHO RD-HGA16 TAAR1, Fluo-8 calcium fluorescence, antagonist; actives 1.5% (n = 360,000); inhibition, % at 3 µM;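 active = inhibition above a per-plate cutoff, the mean inhibition of test compounds on that plate plus 3 SD, cut at about 49% in these data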;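 note: 0% = DMSO plus EC80 beta-PEA response and 100% = DMSO alone without agonist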
#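 Material: RD-HGA16 CHO cells with stable hTAAR1 and Gα16; Dosing: single nominal final test compound concentration of 3 µM; Schedule: seeding 17-24 h prior, 75-min 37 °C, 30-min RT dye loading; Detection: kinetic Fluo-8 calcium fluorescence measurement; Measure: % inhibition from peak post-agonist over basal fluorescence ratio; Benchmarks: vehicle and agonist controls.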
# OX1R antag-2 – blocks the human orexin 1 receptor; OX1R-expressing cells, FRET antagonist read-out; inhibition, % at 6.6 µM; actives 1.8% (n = 330,000); AID 485270; in the data active = inhibition mostly above about 38%, no sharp cut-off; inactive = mostly below about 40%;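 note: 0% = agonist challenge alone and 100% = reference antagonist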
# CHO parental Ca – counter-screen: ATP calcium response change in parental CHO cells. parental CHO-K1, ATP-induced calcium, Fluo-8 fluorescence. inhibition, % at 5.6 µM. actives 0.63% (n = 330,000). AID 463079;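 active = inhibition above that plate's mean sample inhibition plus 3 SD, cut at about 26% in these data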;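 note: 0% = ATP-challenged DMSO wells and 100% = DMSO wells without ATP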
#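 material = parental CHO cells | also added = ATP as calcium-mobilizing challenge | dosing = single point at 5.6 µM | detection = intracellular calcium via Fluo-8 no-wash fluorescent dye | read-out = % inhibition | benchmarks = low control ATP plus DMSO, high control DMSO only | repeats = one well per compound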
# * marks the source's active call; other numbers are inactive results; nt = not tested or not shown; ! = not active in a repeat.
SMILES,OX1R antag-1,TAAR1 agonist,GPR7 antag,TAAR1 antagonist,OX1R antag-2,CHO parental Ca
Cc1cccc(C)c1NC(=O)C1(C)CSCC(=O)N1C1CCN(Cc2ccccc2)CC1 (centres undefined),nt,2,nt,-16,nt,nt
C=CC[C@@H](CC(=O)N(CCO)Cc1ccccc1)C(=O)N[C@H](COC(=O)[C@@H](CC=C)Cc1ccc(F)cc1)Cc1c[nH]c2ccccc12,44,14,nt,59*,-1,12
O=C(Nc1ccc(F)cc1)Nc1ccc(NC(=O)c2ccccc2O)cc1,5,41*,8,58*,11,16
Cc1cc(C)cc(NC(=O)Cn2ncn3c(cc4ccccc43)c2=O)c1,8,39*,7,12,5,18
CCCCCCCCC(=O)c1c(OC)oc(C=O)cc1=O,nt,1,nt,-9,nt,nt
CC[n+]1ccccc1/C=C1\Sc2ccc(C)cc2N1C,-11,4,18,4,18,-5
Cc1cccc(NC(=O)c2cc3ccccc3o2)c1,-6,9,18*,-14,30,-19
O=C(c1cc(-c2ccc(Cl)cc2)nc2ccccc12)N1CCC1,-19,2,nt,20,13,-11
COc1ccc(CN(CCC(c2ccc(F)cc2)C2CCOC(C)(C)C2)C(=O)c2ccco2)cc1 (centres undefined),-42,12,20,64*,14,-23
CCCCn1c(CNC(=O)c2cccs2)nc2ccccc21,-32,1,-14,-7,12,-4
CCc1ccc(Nc2n[n+](-c3ccccc3)c(-c3cc(OC)c(OC)cc3Br)s2)cc1,-21,15,-3,7,1,-13
O=C(OCc1ccccc1)N1CCC2CC1c1ccc(N3CCN(Cc4ccccc4)CC3)cc12 (centres undefined),nt,1,nt,-26,nt,nt
COc1cc(C(=O)N2CCCCC2c2cc(C(=O)Nc3ccccc3)no2)cc(OC)c1C (centres undefined),nt,0,nt,11,nt,nt
O=C(Nc1ccccc1N1CCN(C(=O)c2ccc(Cl)cc2)CC1)c1cccc([N+](=O)[O-])c1,-9,7,5,51*,20,-14
O=C(c1cc2sccc2n1Cc1ccccc1)N1CCN(c2nc3ccccc3s2)CC1,-10,0,24,-7,17,35*
CCC(CO)Oc1cc(NCc2ccc(C(C)(C)C)cc2)c2ncn(C(C)C)c2c1 (centres undefined),50,17,nt,29,14,50*
COc1cc(OC)c(C(=O)O/N=C(\N)c2ccc(C)cc2)cc1OC,-23,-2,11,-4,36*,-15
CC(C)C[C@H]1C(=O)N2CCC[C@H]2[C@]2(O)O[C@](NC(=O)C3C=C4c5cccc6[nH]c(Br)c(c56)C[C@H]4N(C)C3)(C(C)C)C(=O)N12 (some centres undefined),-7,3,nt,26,58*,-18
CN(c1ccccc1)S(=O)(=O)c1ccc(-c2ccccc2)cc1,-8,6,5,52*,15,22
COc1cc(/C=C/c2nc3ccccc3c(=O)[nH]2)ccc1O,nt,7,nt,-11,nt,nt
Cc1cc(C)cc(NC(=S)NCCSc2ccc(Cl)cc2)c1,-18,15,-9,57*,25,-5
Cc1ccnc2nc(C(=O)OCC(=O)N(Cc3ccccc3)C(C)C)nn12,14,13,nt,1,8,-4
Cc1ccc(S(=O)(=O)c2nc(/C=C/c3ccccc3)oc2N2CCC(C(N)=O)CC2)cc1,nt,-2,nt,-6,nt,nt
C=CCn1c(O)c(N=Nc2ccccc2O)c2ccccc21,77*,6,nt,5,6,67*
CCN(CC)CCN(C(=O)c1ccc2c(c1)CCCC2)c1nc2c(C)cccc2s1,-34,3,-1,-47,23,-21
SMILES,OX1R antag-1,TAAR1 agonist,GPR7 antag,TAAR1 antagonist,OX1R antag-2,CHO parental Ca
Cc1cccc(NC(=O)c2ncn3c2C(=O)N[C@@H](C)C3)c1,nt,0,nt,-15,nt,nt
O=C(N/N=C/c1cc2c(c([N+](=O)[O-])c1)OCO2)c1ccncc1,-8,2,-12,-11,54*,-10
CC(=O)N1CC(C)Sc2ccc(S(=O)(=O)NCCc3ccccc3)cc21 (centres undefined),-23,44*,-1,33,26,-6
S=C(NCCCc1cnc[nH]1)NCCCN(Cc1ccc(Cl)cc1)c1ccc(Br)cn1,nt,38*,nt,38,nt,nt
COc1ccc(OC)c(N(CCN2C(=O)c3ccccc3C2=O)C(=O)C2CCC(=O)C2C)c1 (centres undefined),nt,6,nt,-8,nt,nt
CCOc1ncc(S(=O)(=O)N2CCN(CC)CC2)cc1C(=O)O,8,2,-14,0,-8,-7
CCCC1=NN(C(=O)C(=O)Nc2ccc(Br)cc2)C(O)(C(F)(F)F)C1 (centres undefined),-12,8,-9,10,50*,-3
Cc1ccc(S(=O)(=O)NCCC(=O)OCc2ccc([N+](=O)[O-])cc2)cc1C,17,1,nt,50*,14,41*
Cn1c(CC(=O)Nc2ccc(Cl)c(Cl)c2)n[nH]c1=S,6,2,1,5,10,1
COc1cc(/C=C/C(=O)N2CCCc3ccccc32)cc(OC)c1OC,-12,10,-12,52*,29,-19
CC1(C)CC(=O)C(N=Nc2ccc(Br)cc2)=C(O)C1,-19,2,-4,-31,10,-1
Cc1ccc(C2=CSC3=NCCN23)cc1,-2,-1,nt,-2,4,0
CCCCCc1c(-c2ccccc2OC)ncn1CCc1ccccc1OC,nt,36,nt,51*,nt,nt
NC(=O)c1cc2ccccc2o/c1=N\NC(=O)c1ccncc1,-14,-1,-6,-14,69*,-7
Nc1ncnc2c1ncn2[C@@H]1O[C@H](C(=O)N[C@@H](CCc2ccccc2)C(=O)N2CCN(C(=O)N3CCOCC3)CC2)[C@@H](O)[C@H]1O,nt,1,nt,-13,nt,nt
O=C(Nc1ccccc1C(=O)Nc1nnc(C(F)(F)F)s1)c1ccccc1Cl,37*,13,3,25,80*,54*
O=C(Nc1cccc(C(F)(F)F)c1)c1csc([C@H]2C[C@H](O)[C@@H](CO)O2)n1,nt,2,nt,-12,nt,nt
CCCCN1C[C@H](CSC)[C@@H](CC(=O)Nc2ccc(OC)cc2)C1=O,nt,5,nt,-5,nt,nt
O=C(O)c1ccccc1N1C(=O)c2cccc3cccc(c23)C1=O,-13,2,-5,-5,66*,-3
COc1cc(/C=C/C(=O)OCC(=O)Nc2nnc(-c3ccccc3)o2)cc(OC)c1OC,-38,0,nt,10,72*,-15
